Measured values gathered from unrelated publications.
Each line is one published result; the experiments were not run side by side.
Effect on: cell growth or viability

| SMILES | cell line | method | tested at | time | measurement | result |
| --- | --- | --- | --- | --- | --- | --- |
| C[C@H](Oc1nccc(-c2noc3c2CCC[C@@]32CCCc3sc(N)c(C#N)c32)n1)[C@@H]1CCCN1C | BaF3 |  |  | 72 h | EC50 | 42 nM |
| Cc1ccc(CN2C(=O)C(=Nc3cccc(C)c3)c3ccccc32)cc1 | L02 | MTT |  | 48 h | IC50 | 10300 nM |
| C[C@H](Nc1ccc2c(c1)OCCn1cc(N3C(=O)OC[C@H]3C(F)F)nc1-2)C(N)=O | MFM-223 | ATP luminescence |  | 5 days | EC50 | 1390 nM |
| Cc1nc(Nc2ncc(C(=O)Nc3c(C)cccc3Cl)s2)cc(N2CC[C@H](O)C2)n1 | REH | ATP luminescence | 10 µM | 72 h | inhibition | 32% |
| Cc1ncsc1-c1ccc(CNC(=O)[C@@H]2C[C@@H](O)CN2C(=O)[C@@H](NC(=O)COCCOCCOCCNC(=O)C[C@@H]2N=C(c3ccc(Cl)cc3)c3c(sc(C)c3C)-n3c(C)nnc32)C(C)(C)C)cc1 | HCC1806 | MTT |  | 6 days | IC90 | 810 nM |
| C[C@H]1CNCCN1c1nccc(-c2noc([C@@]3(C)CCCc4sc(N)c(C#N)c43)n2)n1 | BaF3 |  |  | 72 h | EC50 | 1580 nM |
| Cc1ccc(CN2C(=O)C(=Nc3c(C(C)C)cccc3C(C)C)c3ccccc32)cc1 | L02 | MTT |  | 48 h | IC50 | 177000 nM |
| C[C@H]1CN(C)CCN1c1nccc(-c2noc3c2CCC[C@@]32CCCc3sc(N)c(C#N)c32)n1 | BaF3 |  |  | 72 h | EC50 | 479 nM |
| O=C1Nc2ccccc2C1=Nc1ccccc1Br | L02 | MTT |  | 48 h | IC50 | 31400 nM |
